Measurements from ChEMBL document CHEMBL4406880, “Design, synthesis, and bioactivity of dihydropyrimidine derivatives as kinesin spindle protein inhibitors” (Bioorg Med Chem, 2019).

Columns and labels:
[1] = Inhibition of kinesin (unknown origin) assessed as reduction in ATPase activity using microtubule as substrate measured for 5 to mins; design: species or system Homo sapiens
[2] = system: DU-145; test: Growth inhibition of human DU145 cells assessed as growth percentage at 10 uM incubated for 48 hrs by sulforhodamine B assay relative to control; assay type: functional; details: DU-145, 48 h, read-out: Activity
Outline: (§1)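 NCI-60 one-dose screen: cells in RPMI 1640 with 5% FBS and 2 mM L-glutamine, plated at 5,000–40,000 cells/well and preincubated 24 h at 37 °C, 5% CO2. Compound is added from a DMSO stock to a final 10 µM and incubated 48 h. Cells are TCA-fixed and stained with sulforhodamine B, read at 515 nm. Output is % growth versus untreated control, with a time-zero plate.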

[3] = system: HEK293; test: Growth inhibition of human HEK293 cells assessed as cell viability incubated for 48 hrs by MTT assay; assay type: cell-based; design: unit not given here
Outline: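 HEK 293 normal-cell growth inhibition; measured in triplicate, IC50 reported as mean ± SD.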

[4] = system: LOX IMVI; test: Growth inhibition of human LOXIMVI cells assessed as growth percentage at 10 uM incubated for 48 hrs by sulforhodamine B assay relative to control; assay type: functional; details: read-out: Activity
Outline: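 NCI-60 one-dose screen. Cells in RPMI 1640 with 5% FBS and 2 mM L-glutamine, seeded at 5,000–40,000 cells/well according to doubling time, and preincubated overnight at 37 °C, 5% CO2. A time-zero plate was TCA-fixed at drug addition. Compound from DMSO stock, final 10 µM, 48 h; DMSO vehicle controls. Fixation with TCA, 10% final (16% for suspension cells). SRB stain, Tris solubilization, A515. Result given as % growth versus untreated cells.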

[5] = system: HCT-15; test: Growth inhibition of human HCT15 cells assessed as growth percentage at 10 uM incubated for 48 hrs by sulforhodamine B assay relative to control; assay type: functional; details: HCT-15, 48 h, read-out: Activity; outline: as §1
[6] = system: RPMI-8226; test: Growth inhibition of human RPMI8226 cells assessed as growth percentage at 10 uM incubated for 48 hrs by sulforhodamine B assay relative to control; assay type: functional; details: RPMI-8226, 48 h, read-out: Activity
Outline: (§2)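 NCI-60 single-dose screen. Cells were grown in RPMI 1640 with 5% FBS and 2 mM L-glutamine and plated at 5,000–40,000 cells/well. After an overnight preincubation at 37 °C in 5% CO2, compound was added at a final 10 µM from a DMSO stock, with DMSO/PBS controls. After 48 h, cells were TCA-fixed and stained with 0.4% SRB, and absorbance was read at 515 nm. Growth is given as a percentage of untreated control.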

[7] = system: SNB-75; test: Cell cycle arrest in human SNB75 cells assessed as accumulation in G0/G1 phase at 2 uM incubated for 24 hrs by propidium iodide based flow cytometry (reference value: 55.62 %); assay type: functional
Outline: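 SNB-75 cells were exposed to 2 µM for 24 h at 37 °C, 5% CO2, then washed with PBS and fixed in 70% ethanol on ice for 15 min. They were stained 1 h at room temperature with 50 µg/mL propidium iodide, 0.1 mg/mL RNase A and 0.05% Triton X-100. DNA content was read by flow cytometry to give the % of cells in pre-G1, G0/G1, S and G2/M.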

[8] = Growth inhibition of human HEK293 cells assessed as cell viability at 1.56 ug incubated for 48 hrs by MTT assay relative to control; assay type: cell-based; details: read-out: Activity
[9] = system: MDA-MB-435; test: Induction of apoptosis in human MDA-MB-435 cells assessed as active caspase 3 level incubated for 2 hrs by ELISA (reference value: 1); assay type: functional
Outline: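 Active caspase-3 was measured by human sandwich ELISA. Samples were incubated on the plate for 2 h at room temperature. This was followed by 1 h with detection antibody, 30 min with anti-rabbit IgG-HRP, and 30 min with chromogen, with all steps at room temperature. Absorbance was read at 450 nm, and levels were read from a standard curve.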

[10] = system: SN12C; test: Growth inhibition of human SN12C cells assessed as growth percentage at 10 uM incubated for 48 hrs by sulforhodamine B assay relative to control; assay type: functional; details: read-out: Activity; outline: as §2
[11] = Growth inhibition of human HEK293 cells assessed as cell viability at 0.39 ug incubated for 48 hrs by MTT assay relative to control; assay type: cell-based; details: read-out: Activity
[12] = system: BT-549; test: Growth inhibition of human BT549 cells assessed as growth percentage at 10 uM incubated for 48 hrs by sulforhodamine B assay relative to control; assay type: functional; details: BT-549, 48 h, read-out: Activity; outline: as §1
[13] = Growth inhibition of human HEK293 cells assessed as cell viability at 25 ug incubated for 48 hrs by MTT assay relative to control; assay type: cell-based; details: read-out: Activity
[14] = system: MDA-MB-435; test: Induction of apoptosis in human MDA-MB-435 cells assessed as active caspase 9 level incubated for 2 hrs by ELISA (reference value: 1); assay type: functional
Outline: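 Caspase-9 was measured by human ELISA on cell lysates, with samples in duplicate. Samples were incubated with detection antibody for 2 h at room temperature. This was followed by 1 h with anti-rabbit IgG-HRP and 10 min with TMB substrate. After a stop solution, absorbance was read at 450 nm.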

[15] = Growth inhibition of human HEK293 cells assessed as cell viability at 100 ug incubated for 48 hrs by MTT assay relative to control; assay type: cell-based; details: read-out: Activity
[16] = system: HOP-62; test: Growth inhibition of human HOP62 cells incubated for 48 hrs by sulforhodamine B assay; assay type: functional; details: HOP-62, 48 h
Outline: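 NCI-60 five-dose SRB assay in RPMI 1640 with 5% FBS, 37 °C, 5% CO2. Compound given at five tenfold dilutions, 0.01–100 µM, for 48 h. Adherent cells fixed with TCA, suspension cells with 16% final TCA. Bound SRB read at 515 nm and growth calculated against time-zero and untreated controls. GI50 taken from dose–response curves as the concentration giving a 50% decrease in net cell growth.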

[17] = system: SK-OV-3; test: Growth inhibition of human SKOV3 cells assessed as growth percentage at 10 uM incubated for 48 hrs by sulforhodamine B assay relative to control; assay type: functional; details: SK-OV-3, 48 h, read-out: Activity; outline: as §2
[18] = Growth inhibition of human HEK293 cells assessed as cell viability at 6.25 ug incubated for 48 hrs by MTT assay relative to control; assay type: cell-based; details: read-out: Activity
[19] = system: RXF 393; test: Growth inhibition of human RXF393 cells assessed as growth percentage at 10 uM incubated for 48 hrs by sulforhodamine B assay relative to control; assay type: functional; details: RXF 393, 48 h, read-out: Activity; outline: as §2
[20] = system: SN12C; test: Growth inhibition of human SN12C cells assessed as cell viability at 1 uM incubated for 48 hrs by sulforhodamine B assay; assay type: functional; details: read-out: Activity
[21] = system: NCI-H522; test: Growth inhibition of human NCI-H522 cells assessed as cell viability at 1 uM incubated for 48 hrs by sulforhodamine B assay; assay type: functional; details: NCI-H522, 48 h, read-out: Activity
[22] = system: UACC-62; test: Growth inhibition of human UACC62 cells assessed as growth percentage at 10 uM incubated for 48 hrs by sulforhodamine B assay relative to control; assay type: functional; details: UACC-62, 48 h, read-out: Activity; outline: as §2

| SMILES | IC50 [1] | growth at 10 µM [2] | IC50 [3] | growth at 10 µM [4] | growth at 10 µM [5] | growth at 10 µM [6] | viability at 48 h, 1.56 ug [8] | fold change (FC) [9] | growth at 10 µM [10] | viability at 48 h, 0.39 ug [11] | growth at 10 µM [12] | viability at 48 h, 25 ug [13] | fold change (FC) [14] | viability at 48 h, 100 ug [15] | growth at 10 µM [17] | viability at 48 h, 6.25 ug [18] | growth at 10 µM [19] | growth at 10 µM [22] | other results |
| --- | --- | --- | --- | --- | --- | --- | --- | --- | --- | --- | --- | --- | --- | --- | --- | --- | --- | --- | --- |
| CC1=C(C(=O)OCc2ccccc2)C(c2ccc3c(c2)OCO3)n2c(nc3ccccc32)N1 (racemic) | 4.36 µM | 49 to 53.5% | 16.75 | 34.6 to 38% | 23 to 30.4% | 39.9% | 67.2% | 6.83 | 47.6 to 51% | 77.6% | 44 to 50.5% | 47.2% | 12.43 | 36% | 27 to 41.7% | 58.7% | 30 to 53.2% | 22 to 46.2% | Activity [7]: 34.52%; GI50 ([16]; read-out: GI50): 0.78 µM; CC50 ([16]; read-out: LC50 (the source's name)): > 100 µM; TGI ([16]; read-out: TGI): > 100 µM; GI50 ([16]; read-out: pGI50 (converted)): 0.776 µM; CC50 ([16]; read-out: pLC50 (the source's name) (converted)): > 100 µM; TGI ([16]; read-out: pTGI): > 100 µM; viability at 1 µM [20]: 42%; viability at 1 µM [21]: 3% |
| CC1=C(C(=O)c2ccccc2)C(c2ccc3c(c2)OCO3)NC(=S)N1 (racemic) | 10.7 µM | 78.7% | 62.02 | 36.2% | 33.7% | 44% | 79.5% |  | 51.4% | 86.8% | 50.6% | 57.9% |  | 46% | 51.6% | 69.9% | 59.5% | 51.6% |  |
| CC(=O)C1=C(C)Nc2nc3ccccc3n2C1c1ccc2c(c1)OCO2 (racemic) | 14.1 µM | 109% | 19.3 | 94.9% | 98.2% | 96.4% | 70.7% |  | 101% | 77.4% | 102% | 48.6% |  | 36.6% | 106% | 59% | 108% | 94.4% |  |
| CC1(C)CC(=O)C2=C(C1)NC(=O)NC2c1ccc2c(c1)OCO2 (racemic) | 3.95 µM | 107% | 33.2 | 99.3% | 103% | 110% | 71.5% |  | 105% | 78% | 109% | 50.9% |  | 43.5% | 112% | 60.1% | 118% | 107% |  |
| CC(=O)N1C(=S)NC(C)=C(C(=O)OCc2ccccc2)C1c1ccc2c(c1)OCO2 (racemic) | 3.86 µM | 95% | 27.99 | 74.1% | 83.8% | 54.8% | 69.3% | 7.9 | 54.5% | 76.2% | 88.8% | 50% | 18.79 | 41.4% | 79.2% | 61.3% | 101% | 75.3% |  |
